Screening data (PubChem BioAssay)
Most compounds without a hit are left out; they make up all but 2.9% or so of the library.
SIAE primary: human SIAE inhibitors, primary screen, biochemical, fluorescence polarization, FP-Rh probe, 1536-well HTS | Sialate O-acetylesterase (Homo sapiens), Q9HAT2 | SIAE FP-Rh probe binding | inhibition, % at 9.66 µM | hit rate 0.69% among 370,000 | AID 1053197, 2014;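 active means inhibition above a cutoff: mean of compounds within the control limits plus 3 SD of those, cut at about 17% in these data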;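 further: 0% = plate median of compound wells and 100% = probe without SIAE protein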
PAD4 inh: human PAD4 inhibitors, primary screen, biochemical, fluorescence polarization, 1536-well format | Protein-arginine deiminase type-4 (Homo sapiens), Q9UM07 | inhibition, % at 6.36 µM | recombinant PAD4, RCA probe fluorescence polarization | hit rate 0.41% among 330,000;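 active means percent inhibition above a cutoff equal to the mean of all tested compounds plus 3 SD, cut at about 15% in these data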;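 further: 0% = PAD4 with RCA probe and DMSO and 100% = probe without PAD4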
TCR-CD3 inh: inhibitors of human TCR-CD3 interaction, primary screen, biochemical, fluorescence, TAMRA-labeled TCR probe | inhibition, % at 9.4 µM | hit rate 0.37% among 360,000 | AID 651800, 2012; in the data active means inhibition above about 19%;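 further: recombinant mutant TCR 2C K166C tagged with TAMRA read by polarization; 0% = receptor in buffer alone and 100% = receptor with positive control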
HTRA1 inhibitor: HTRA1 serine protease inhibitors, primary screen, biochemical, fluorescence polarization, HTS. Q92743. recombinant HTRA1, FP-rhodamine activity-based probe. inhibition, % at 5.96 µM. hit rate 0.5% among 340,000; in the data active means inhibition above about 36%;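 further: 0% = enzyme with DMSO and 100% = wells lacking enzyme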
mABHD4 FP: ABHD4 inhibitors, primary screen, biochemical, fluorescence polarization, mouse; inhibition, % at 8.92 µM; AID 720543, 2013; purified mABHD4, FP-Rh probe fluorescence polarization; hit rate 0.54% among 370,000;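 active means inhibition exceeding the mean over every tested compound plus 3 SD, cut at about 30% in these data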;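 further: 0% = plate median of compound wells and 100% = S159A mutant with DMSO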
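Assay system: wild-type mouse ABHD4 protein; compound: single nominal dose of 8.92 µM, 0.89% DMSO final; schedule: 45 min + 60 min at 25 °C; measured by: FP readout, ex 525 nm / em 598 nm; evaluation: % inhibition of FP-Rh probe binding versus controls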
PRMT1 FP inh: PRMT1 methyltransferase inhibitors, primary screen, biochemical, fluorescence polarization; hit rate 1.3% among 370,000; recombinant PRMT1, activity-based probe fluorescence polarization; inhibition, % at 2.79 µM; AID 652257, 2013;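 active means inhibition above about 21% made by adding two undisclosed values, limit read from the data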
Target sequence (Q99873 whole entry, looked up): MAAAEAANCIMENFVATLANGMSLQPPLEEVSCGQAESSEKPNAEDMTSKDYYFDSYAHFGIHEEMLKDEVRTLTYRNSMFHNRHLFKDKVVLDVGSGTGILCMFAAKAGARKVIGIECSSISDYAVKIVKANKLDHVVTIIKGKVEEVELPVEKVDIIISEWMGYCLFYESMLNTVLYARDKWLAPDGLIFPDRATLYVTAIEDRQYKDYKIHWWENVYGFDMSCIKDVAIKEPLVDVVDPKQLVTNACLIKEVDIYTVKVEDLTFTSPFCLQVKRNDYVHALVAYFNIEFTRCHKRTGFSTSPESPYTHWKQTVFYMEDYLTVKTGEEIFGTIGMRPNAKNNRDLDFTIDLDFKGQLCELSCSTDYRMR
PRMT1 inh conf: PRMT1 methyltransferase inhibitors, confirmation, biochemical, fluorescence polarization, triplicate; AID 687036, 2013; shares compounds with PRMT1 FP inh; inhibition, % at 2.79 µM; hit rate 42% among 3,300; recombinant His-PRMT1, activity-based probe fluorescence polarization;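 active means mean inhibition across replicates above the hit cutoff derived for the earlier primary screen, cut at about 22% in these data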
The depositor's hits bear a star; . = not tested or not shown.

SMILES | SIAE primary | PAD4 inh | TCR-CD3 inh | HTRA1 inhibitor | mABHD4 FP | PRMT1 FP inh | PRMT1 inh conf
Cc1ccc(NC(=O)CSc2nc(O)c(Cc3ccccc3)c(=O)n2-c2ccccc2)cc1 | 2 | 0 | 4 | -1 | 0 | 33* | 29*
C=CCN1C(=O)c2n[nH]c(COC)c2C1c1ccc(F)cc1 (stereo not given) | -3 | . | 1 | . | 6 | 3 | .
COc1ccc(CN2C(C(=O)NCC(C)C)CSCCS2(=O)=O)cc1 (stereo not given) | -5 | . | . | . | 1 | 0 | .
CC(C)C[C@@H]1COc2cc(Br)ccc2S(=O)(=O)N1Cc1cn(Cc2ccc(Br)cc2)nn1 | -1 | . | . | . | 2 | -1 | .
O=C(CCSc1ccccn1)c1ccccc1 | 11 | -10 | 2 | -4 | 2 | 52* | 24*
Nc1cccc2c1C(=O)N(CC(=O)NC13CC4CC(CC(C4)C1)C3)C2=O | -3 | -4 | 7 | -3 | -6 | 2 | .
Cc1cc(NC(=O)CSc2sc3c(O)cc(=O)[nH]c3c2C#N)ccc1Br | -63 | -9 | 10 | -4 | -8 | 30* | 5
COc1ccc(/C=C2/CCC(CN3CCOCC3)C2=O)cc1 (stereo not given) | 2 | . | 2 | -29 | 0 | 53* | 61*
CCOCCCNC(=S)N(CCN(CC)CC)Cc1cc2cc3c(cc2[nH]c1=O)OCCO3 | -4 | 0 | -5 | 2 | -5 | -1 | .
CC(/C=N/n1c(-c2ccncc2)n[nH]c1=S)=C\c1ccco1 | 4 | 3 | -1 | . | 9 | 27* | 6
c1ccc(Nc2nc(-c3ccccc3)nc3ccccc23)cc1 | -38 | -1 | 4 | -65 | -48 | -1 | .
Cc1ccc(-c2cc(C(=O)Nc3ccccc3C)c3ccccc3n2)o1 | 1 | -5 | -9 | -4 | 2 | 44* | 14
CCC(C)[C@H](NC(=O)OC(C)(C)C)C(=O)N[C@@H](Cc1ccccc1)C(=O)OC (stereo not given in full) | 7 | . | . | . | -4 | 2 | .
COc1ccc(N2C(=O)CC(NCc3cccs3)C2=O)cc1 (stereo not given) | -5 | 0 | 3 | -2 | -4 | 51* | 0
S=c1[nH]nc(-c2cc(-c3ccco3)[nH]n2)n1-c1ccccc1Cl | 1 | -7 | 3 | -4 | 17 | 41* | 12
Nc1cc(N)nc(SCc2ccccc2Cl)n1 | 7 | . | -2 | -3 | 0 | -2 | .
Cc1cc(C)nc(SCC(=O)c2ccc([N+](=O)[O-])cc2)n1 | 8 | 1 | 1 | -6 | 3 | 37* | 3
COc1ccc(C2Nc3ccccc3C(=O)N2Cc2ccc(C)o2)cc1COc1c(C)cccc1C (stereo not given) | -5 | . | . | . | -34 | 39* | 3
Cc1ccc(N2C(=O)/C(=C/c3ccco3)SC2=S)cc1 | 9 | -10 | 10 | 16 | 29 | 11 | .
COc1ccc(N=Nc2nc3cc(Br)c(Br)cc3n2C)c(OC)c1 | 4 | 9 | 9 | 7 | 14 | 69* | 49*
O=C(Nc1cccc(S(=O)(=O)NC2=NCCCCC2)c1)c1cc(-c2ccccc2)nc2ccccc12 | -32 | 2 | 0 | -2 | 0 | 1 | .
Cc1cc(NC(=O)c2ccc(Cl)cc2)no1 | 0 | -2 | -3 | -7 | 5 | -1 | .
C=CCn1c(Cc2ccccc2)n[nH]c1=S | 1 | 0 | 2 | 1 | -3 | -3 | .
NS(=O)(=O)c1ccc(N/N=C/c2cn(-c3ccccc3)nc2-c2cccs2)c([N+](=O)[O-])c1 | -6 | -6 | 5 | -2 | 4 | 4 | .
CCOC(=O)NC[C@@]1(C(=O)OC)CC(=O)N(C)[C@@H]1c1ccccc1 | 6 | . | . | . | -1 | 1 | .
SMILES | SIAE primary | PAD4 inh | TCR-CD3 inh | HTRA1 inhibitor | mABHD4 FP | PRMT1 FP inh | PRMT1 inh conf
O=C(NC1CCN(Cc2ccccc2)CC1)c1cccc(S(=O)(=O)Nc2ccc(SC(F)F)cc2)c1 | -3 | 7 | -3 | -13 | 8 | 41* | 58*
COc1cc(/C=C/c2ccc3cccc(OC)c3n2)c(OC(C)=O)c([N+](=O)[O-])c1 | 5 | 6 | -3 | 17 | 8 | 0 | .
COc1ccccc1NS(=O)(=O)c1cc(N2Cc3ccccc3C2=N)ccc1N1CCOCC1 | -6 | -2 | 4 | 2 | -5 | 27* | 2
CCC(=O)OCCNc1cc(Sc2nc3ccccc3s2)c2nonc2c1[N+](=O)[O-] | 4 | -4 | -5 | 4 | 14 | 68* | 76*
Cc1c(C(=O)OCC(C)C)[nH]c2c1C(=O)CC(c1ccco1)C2 (stereo not given) | -3 | 1 | 0 | -17 | 23 | 31* | 9
O=c1c(N2CCOCC2)coc2ccccc12 | 1 | 1 | 6 | -4 | 3 | -1 | .
Cc1cc2c(c(=O)o1)[C@@]1(C(=O)N(C)c3c(Br)cccc31)C1=C(CCCC1=O)O2 | -2 | . | -2 | . | -6 | -5 | .
Cc1ccc(NC(=O)c2ccc(Cl)c(N3C(=O)C=CC3=O)c2)cc1 | -15 | -3 | 2 | -70 | -20 | 92* | 89*
O=C(NCCN1CCOCC1)c1cc(-c2ccccc2)nc2ccccc12 | -3 | . | -1 | 2 | 5 | -2 | .
Cc1ccc(NCC(O)C(O)C(O)CO)cc1C (stereo not given) | -11 | -1 | 5 | 8 | 4 | -2 | .
Oc1ccccc1OCc1nc2ccccc2s1 | 8 | 1 | 2 | 0 | -5 | 28* | 10
O=C(O)CCCN1C(=O)/C(=C\c2ccc(-c3nc4ccccc4s3)o2)SC1=S | -2 | -5 | 1 | -7 | 29 | 49* | 12
O=C(O)CCN1C(=O)/C(=C/c2ccc(F)cc2F)SC1=S | -4 | . | . | . | 6 | 13 | .
O=C(CSC1=NCCN1)Nc1ccccc1[N+](=O)[O-] | 2 | -2 | 0 | 9 | 5 | 55* | 19
NC(Cc1ccc(C(F)(F)F)cc1)c1csc(NC(=O)Nc2ccccc2)n1 (stereo not given) | 6 | . | -6 | . | -8 | 8 | .
Cc1cc(C)n2c(=S)[nH]nc2n1 | 2 | -4 | 1 | 6 | -6 | 56* | 91*
O=c1oc2cc(O)ccc2s1 | 5 | -3 | -6 | 2 | 0 | 86* | 33*
